Key:
[1] = Modulation of gamma secretase in CHO-2B7 cells assessed as reduction in amyloid beta 42 level after 5 hrs by MSD ELISA; format: cell-based; conditions: Cricetulus griseus, CHO-2B7, 5 h
[2] = test system: CHO-2B7; test: Modulation of gamma secretase in CHO-2B7 cells assessed as reduction in amyloid beta 40 level at 20 uM after 5 hrs by MSD ELISA; format: cell-based; parameters: scale not given: the % may be the effect or the level left; conditions: Cricetulus griseus
[3] = (§1) Metabolic stability in human liver microsomes assessed as compound remaining at 1 uM at 60 mins by LC/MS/MS analysis in absence of NADPH; format: ADME, Microsome; conditions: liver microsomes, read-out: Stability
In short: (§2)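 Human liver microsomes were run without NADPH as a qualitative read of susceptibility to enzymatic hydrolysis. The read-out was percent parent remaining at 60 min.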

[4] = test system: Liver microsomes; test: as §1; format: ADME, Microsome; conditions: microsomes, 1 h, 1 µM; in short: as §2
[5] = test system: Liver microsomes; test: Metabolic stability in human liver microsomes at 1 uM after 60 mins by LC/MS/MS analysis; conditions: 1 h
[6] = Modulation of gamma secretase in CHO-2B7 cells assessed as reduction in amyloid beta 40 level after 5 hrs by MSD ELISA; format: cell-based; conditions: Cricetulus griseus, CHO-2B7, 5 h
[7] = test system: CHO-2B7; test: Modulation of gamma secretase in CHO-2B7 cells assessed as reduction in amyloid beta 42 level at 20 uM after 5 hrs by MSD ELISA; format: cell-based; parameters: scale not given: the % may be the effect or the level left; conditions: Cricetulus griseus

SMILES	IC50 [1] [nM]	Activity [2] [%]	remaining at 1 h, 1 µM [3] [%]	Stability [4] [%]	Stability [5]	IC50 [6] [nM]	Activity [7] [%]
CNC(=O)O[C@H](C(C)C)[C@H]1C[C@@H](C)[C@H]2[C@H](O1)[C@H](O)[C@@]1(C)[C@@H]3CC[C@H]4C(C)(C)[C@@H](OC(N)=O)CC[C@@]45C[C@@]35CC[C@]21C	950	40	117	–	–	–	–
CNC(=O)O[C@H](C(C)C)[C@H]1C[C@@H](C)[C@H]2[C@H](O1)[C@H](O)[C@@]1(C)[C@@H]3CC[C@H]4C(C)(C)[C@@H](OC(=O)N5CCC5)CC[C@@]45C[C@@]35CC[C@]21C	17000	47	–	152	–	–	–
CC(C)[C@@H](OC(=O)N1CCC1)[C@H]1C[C@@H](C)[C@H]2[C@H](O1)[C@H](O)[C@@]1(C)[C@@H]3CC[C@H]4C(C)(C)[C@@H](OC(=O)NC5CCOCC5)CC[C@@]45C[C@@]35CC[C@]21C	3000	27	–	–	Stable	–	–
C[C@@H]1C[C@H](COC(=O)N(C)C)O[C@H]2[C@H]1[C@@]1(C)CC[C@@]34C[C@@]35CC[C@H](O[C@H]3CN(C(=O)CC6CC6)CCO3)C(C)(C)[C@@H]5CC[C@H]4[C@]1(C)[C@H]2O	1200	63	81	–	–	–	–
CC(C)[C@@H](OC(=O)N1CCC1)[C@H]1C[C@@H](C)[C@H]2[C@H](O1)[C@H](O)[C@@]1(C)[C@@H]3CC[C@H]4C(C)(C)[C@@H](O[C@H]5CN(CC(=O)O)CCO5)CC[C@@]45C[C@@]35CC[C@]21C	700	41	–	–	Stable	–	–
CC(C)[C@@H](OC(=O)N(C)C)[C@H]1C[C@@H](C)[C@H]2[C@H](O1)[C@H](O)[C@@]1(C)[C@@H]3CC[C@H]4C(C)(C)[C@@H](OC(N)=O)CC[C@@]45C[C@@]35CC[C@]21C	920	–	–	131	–	19000	–
CNC(=O)O[C@H](C(C)C)[C@H]1C[C@@H](C)[C@H]2[C@H](O1)[C@H](O)[C@@]1(C)[C@@H]3CC[C@H]4C(C)(C)[C@@H](OC(=O)N5CCOCC5)CC[C@@]45C[C@@]35CC[C@]21C	4600	17	–	139	–	–	–
CC(=O)O[C@@H]([C@H]1C[C@@H](C)[C@H]2[C@H](O1)[C@H](O)[C@@]1(C)[C@@H]3CC[C@H]4C(C)(C)[C@@H](OC(N)=O)CC[C@@]45C[C@@]35CC[C@]21C)C(C)(C)O	200	37	–	–	–	–	–
C[C@@H]1C[C@H]([C@H](O)C(C)(C)O)O[C@H]2[C@H]1[C@@]1(C)CC[C@@]34C[C@@]35CC[C@H](O[C@H]3CN(C(=O)C6(C)COC6)CCO3)C(C)(C)[C@@H]5CC[C@H]4[C@]1(C)[C@H]2O	70	–	–	–	–	–	50
CCO[C@@H]([C@H]1C[C@@H](C)[C@H]2[C@H](O1)[C@H](O)[C@@]1(C)[C@@H]3CC[C@H]4C(C)(C)[C@@H](OC(=O)NC5CNC5)CC[C@@]45C[C@@]35CC[C@]21C)C(C)(C)O	53	–	92	–	Stable	1900	–
CCO[C@@H]([C@H]1C[C@@H](C)[C@H]2[C@H](O1)[C@H](O)[C@@]1(C)[C@@H]3CC[C@H]4C(C)(C)[C@@H](OC(=O)N5CCNC(C(F)(F)F)C5)CC[C@@]45C[C@@]35CC[C@]21C)C(C)(C)O (stereo partly drawn)	390	31	–	–	Stable	–	–
CC(C)[C@@H](OC(N)=O)[C@H]1C[C@@H](C)[C@H]2[C@H](O1)[C@H](O)[C@@]1(C)[C@@H]3CC[C@H]4C(C)(C)[C@@H](OC(=O)NC5CNC5)CC[C@@]45C[C@@]35CC[C@]21C	160	–	–	121	–	4000	–
C[C@@H]1C[C@H]([C@H](O)C(C)(C)O)O[C@H]2[C@H]1[C@@]1(C)CC[C@@]34C[C@@]35CC[C@H](O[C@H]3CN(CC(N)=O)CCO3)C(C)(C)[C@@H]5CC[C@H]4[C@]1(C)[C@H]2O	60	–	–	–	–	–	0
CC(C)[C@@H](OC(N)=O)[C@H]1C[C@@H](C)[C@H]2[C@H](O1)[C@H](O)[C@@]1(C)[C@@H]3CC[C@H]4C(C)(C)[C@@H](OC(=O)N5CCOCC5)CC[C@@]45C[C@@]35CC[C@]21C	3400	32	–	130	–	–	–
CC(C)[C@@H](OC(=O)N1CCC1)[C@H]1C[C@@H](C)[C@H]2[C@H](O1)[C@H](O)[C@@]1(C)[C@@H]3CC[C@H]4C(C)(C)[C@@H](OC(=O)N5CCC5)CC[C@@]45C[C@@]35CC[C@]21C	470	–	–	158	Stable	10000	–
CCO[C@@H]([C@H]1C[C@@H](C)[C@H]2[C@H](O1)[C@H](O)[C@@]1(C)[C@@H]3CC[C@H]4C(C)(C)[C@@H](OC(=O)NCCNS(=O)(=O)C(F)(F)F)CC[C@@]45C[C@@]35CC[C@]21C)C(C)(C)O	710	13	–	–	Stable	–	–
C[C@@H]1C[C@H]([C@H](OC(=O)N(C)C)C(C)(C)O)O[C@H]2[C@H]1[C@@]1(C)CC[C@@]34C[C@@]35CC[C@H](O)C(C)(C)[C@@H]5CC[C@H]4[C@]1(C)[C@H]2O	–	–	115	–	–	–	53
C[C@@H]1C[C@H]([C@H](O)C(C)(C)O)O[C@H]2[C@H]1[C@@]1(C)CC[C@@]34C[C@@]35CC[C@H](O[C@H]3CN(C(=O)c6nccn6C)CCO3)C(C)(C)[C@@H]5CC[C@H]4[C@]1(C)[C@H]2O	130	–	–	–	–	–	5
CC(C)[C@@H](OC(=O)N1CCC1)[C@H]1C[C@@H](C)[C@H]2[C@H](O1)[C@H](O)[C@@]1(C)[C@@H]3CC[C@H]4C(C)(C)[C@@H](OC(=O)NC5CNC5)CC[C@@]45C[C@@]35CC[C@]21C	100	–	–	127	Stable	2600	–
CC(C)[C@@H](OC(=O)N1CCC1)[C@H]1C[C@@H](C)[C@H]2[C@H](O1)[C@H](O)[C@@]1(C)[C@@H]3CC[C@H]4C(C)(C)[C@@H](O[C@H]5CN(C(=O)CNS(=O)(=O)C(F)(F)F)CCO5)CC[C@@]45C[C@@]35CC[C@]21C	1300	49	–	–	Stable	–	–
CC(C)[C@@H](OC(=O)N(C)C)[C@H]1C[C@@H](C)[C@H]2[C@H](O1)[C@H](O)[C@@]1(C)[C@@H]3CC[C@H]4C(C)(C)[C@@H](OC(=O)N5CCOCC5)CC[C@@]45C[C@@]35CC[C@]21C	7400	17	118	–	–	–	–
CC(C)[C@@H](OC(=O)N1CCC1)[C@H]1C[C@@H](C)[C@H]2[C@H](O1)[C@H](O)[C@@]1(C)[C@@H]3CC[C@H]4C(C)(C)[C@@H](OC(=O)N5CCOCC5)CC[C@@]45C[C@@]35CC[C@]21C	360	–	104	–	Stable	11000	–
COC(=O)OC[C@H]1C[C@@H](C)[C@H]2[C@H](O1)[C@H](O)[C@@]1(C)[C@@H]3CC[C@H]4C(C)(C)[C@@H](O[C@H]5CN(C(=O)CC6CC6)CCO5)CC[C@@]45C[C@@]35CC[C@]21C	330	46	59	–	–	–	–
CC(C)[C@@H](OC(=O)N1CCC1)[C@H]1C[C@@H](C)[C@H]2[C@H](O1)[C@H](O)[C@@]1(C)[C@@H]3CC[C@H]4C(C)(C)[C@@H](OC(=O)N5CCC(F)(F)CC5)CC[C@@]45C[C@@]35CC[C@]21C	9100	12	–	–	Stable	–	–
CC(C)CO[C@@H]([C@H]1C[C@@H](C)[C@H]2[C@H](O1)[C@H](O)[C@@]1(C)[C@@H]3CC[C@H]4C(C)(C)[C@@H](O[C@H]5CN(C6COC6)CCO5)CC[C@@]45C[C@@]35CC[C@]21C)C(C)(C)O	3000	–	78	–	–	6000	–
CC(=O)O[C@@H]([C@H]1C[C@@H](C)[C@H]2[C@H](O1)[C@H](O)[C@@]1(C)[C@@H]3CC[C@H]4C(C)(C)[C@@H](O[C@H]5CN(C(=O)CC6CC6)CCO5)CC[C@@]45C[C@@]35CC[C@]21C)C(C)(C)O	130	38	2	–	–	–	–
CCO[C@@H]([C@H]1C[C@@H](C)[C@H]2[C@H](O1)[C@H](O)[C@@]1(C)[C@@H]3CC[C@H]4C(C)(C)[C@@H](OC(=O)NC)CC[C@@]45C[C@@]35CC[C@]21C)C(C)(C)O	360	47	–	–	Stable	–	–
C=C(C)CO[C@@H]([C@H]1C[C@@H](C)[C@H]2[C@H](O1)[C@H](O)[C@@]1(C)[C@@H]3CC[C@H]4C(C)(C)[C@@H](O[C@H]5CN(C6COC6)CCO5)CC[C@@]45C[C@@]35CC[C@]21C)C(C)(C)O	340	–	84	–	–	11000	–
CCO[C@@H]([C@H]1C[C@@H](C)[C@H]2[C@H](O1)[C@H](O)[C@@]1(C)[C@@H]3CC[C@H]4C(C)(C)[C@@H](OC(N)=O)CC[C@@]45C[C@@]35CC[C@]21C)C(C)(C)O	210	–	116	–	Stable	3900	–
CC(C)[C@@H](OC(=O)N1CCC1)[C@H]1C[C@@H](C)[C@H]2[C@H](O1)[C@H](O)[C@@]1(C)[C@@H]3CC[C@H]4C(C)(C)[C@@H](OC(N)=O)CC[C@@]45C[C@@]35CC[C@]21C	–	–	–	150	–	–	–
